Assay results taken from ChEMBL document CHEMBL1821590, “Novel dihydropyrimidines and its pyrazole derivatives: synthesis and pharmacological screening” (Eur J Med Chem, 2011).
≈ marks a conversion by molar mass, not a printed value.

Legend:
Format in all cases: functional
[1] = Antioxidant activity assessed as nitric oxide radical scavenging activity after 150 mins
In short: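 10 mM sodium nitroprusside (4 mL), PBS pH 7.4 (1 mL) and sample or ascorbic acid in DMSO (1 mL, 12.5–100 µg/mL), incubated 150 min at 25 °C. Nitrite detected with sulphanilic acid (5 min) then naphthylethylenediamine (30 min, diffused light). Read at […]. Triplicate. % inhibition = [1 − (Vt/Vc)] × 100. IC50 derived from it.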

[2] = Antioxidant activity assessed as hydrogen peroxide scavenging activity after 10 mins
In short: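 H2O2 (20 mM) in PBS pH 7.4. 1 mL of sample or ascorbic acid in methanol (12.5–100 µg/mL) added to 2 mL H2O2 solution. A230 read after 10 min. % inhibition = [1 − (Vt/Vc)] × 100. Triplicate, averaged. IC50 derived from % inhibition across concentrations.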

[3] = Antioxidant activity assessed as inhibition of lipid peroxidation using egg lecithin liposomes incubated for 1 hr
In short: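 Egg lecithin (3 mg/mL, phosphate buffer pH 7.4) sonicated 10 min to form liposomes. Sample or ascorbic acid (12.5–100 µg/mL) added. Peroxidation induced with FeCl3 and L-ascorbic acid, 1 h at 37 °C. Stopped with HCl/TCA/TBA/BHA, boiled 15 min, centrifuged, supernatant read at 532 nm. Triplicate. % inhibition vs control. IC50 derived.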

[4] = Antioxidant activity assessed as potassium ferricyanide ion reducing power after 20 mins
In short: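 Oyaizu method. Samples or ascorbic acid in DMF (12.5–100 µg/mL) mixed with 0.2 M phosphate buffer pH 6.6 and 1% potassium ferricyanide, 20 min at 50 °C. 10% TCA added, centrifuged. Supernatant mixed with water and 0.1% FeCl3, read at 700 nm. % = [(Vt/Vc) − 1] × 100. IC50 derived.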

[5] = Antiinflammatory activity assessed as inhibition of albumin denaturation at 100 ug/ml by UV-visible spectrophotometry
In short: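 Compounds dissolved in minimal DMF, diluted in PBS pH 7.4 (final DMF <2.5%). 1 mL test solution (100 µg/mL) plus 1 mL 1% albumin in PBS, 15 min at 27 ± 1 °C, then heated 10 min at 60 ± 1 °C. After cooling, turbidity read at 660 nm. % inhibition = [(Vt/Vc) − 1] × 100 against a no-drug control. Triplicate, averaged. Diclofenac standard.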

Metaphire posthuma [6] = experiment: Anthelmintic activity against Pheretima posthuma assessed as time taken for complete parasite paralysis at 0.1% w/v
In short: (§1)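 Earthworms (Pheretima posthuma) exposed to test solutions at 0.1, 0.2 and 0.5% w/v; time in minutes to complete paralysis (worms motionless) recorded. Albendazole as standard. Mean of three determinations ± S.D.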

Metaphire posthuma [7] = experiment: Anthelmintic activity against Pheretima posthuma assessed as time taken for complete parasite paralysis at 0.2% w/v; in short: as §1
Metaphire posthuma [8] = experiment: Anthelmintic activity against Pheretima posthuma assessed as time taken for complete parasite paralysis at 0.5% w/v; in short: as §1
Metaphire posthuma [9] = experiment: Anthelmintic activity against Pheretima posthuma assessed as time taken for parasite death at 0.1% w/v
In short: (§2)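 Earthworms (Pheretima posthuma, spelled Perituma posthuma in text) exposed to test compounds at 0.1, 0.2 and 0.5% w/v. Albendazole served as standard, with an untreated control. Paralysis was recorded as the time until worms became motionless, then time to death was recorded, in minutes. Each value is the mean of three determinations with S.D.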

Metaphire posthuma [10] = experiment: Anthelmintic activity against Pheretima posthuma assessed as time taken for parasite death at 0.2% w/v; in short: as §2
Metaphire posthuma [11] = experiment: Anthelmintic activity against Pheretima posthuma assessed as time taken for parasite death at 0.5% w/v; in short: as §2
Escherichia coli [12] = experiment: Antimicrobial activity against Escherichia coli at 25 ug/ml by agar plate diffusion technique; details: read-out: IZ
In short: (§3)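 Agar plate diffusion against E. coli, P. aeruginosa, S. aureus and B. subtilis, with compounds at 25, 50 and 100 µg/mL. Streptomycin as standard.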

Escherichia coli [13] = experiment: Antimicrobial activity against Escherichia coli at 50 ug/ml by agar plate diffusion technique; details: read-out: IZ; in short: as §3
Escherichia coli [14] = experiment: Antimicrobial activity against Escherichia coli at 100 ug/ml by agar plate diffusion technique; details: read-out: IZ; in short: as §3
Pseudomonas aeruginosa [15] = experiment: Antimicrobial activity against Pseudomonas aeruginosa at 25 ug/ml by agar plate diffusion technique; details: read-out: IZ; in short: as §3
Pseudomonas aeruginosa [16] = experiment: Antimicrobial activity against Pseudomonas aeruginosa at 50 ug/ml by agar plate diffusion technique; details: read-out: IZ; in short: as §3
Pseudomonas aeruginosa [17] = experiment: Antimicrobial activity against Pseudomonas aeruginosa at 100 ug/ml by agar plate diffusion technique; details: read-out: IZ; in short: as §3
Bacillus subtilis [18] = experiment: Antimicrobial activity against Bacillus subtilis at 25 ug/ml by agar plate diffusion technique; details: read-out: IZ; in short: as §3
Bacillus subtilis [19] = experiment: Antimicrobial activity against Bacillus subtilis at 50 ug/ml by agar plate diffusion technique; details: read-out: IZ; in short: as §3
Bacillus subtilis [20] = experiment: Antimicrobial activity against Bacillus subtilis at 100 ug/ml by agar plate diffusion technique; details: read-out: IZ; in short: as §3
Candida albicans [21] = experiment: Antimicrobial activity against Candida albicans at 25 ug/ml by paper disc method; details: read-out: IZ
In short: (§4)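 Paper disc method against A. niger and C. albicans, with compounds at 25, 50 and 100 µg/mL. Amphotericin-B as standard.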

Candida albicans [22] = experiment: Antimicrobial activity against Candida albicans at 50 ug/ml by paper disc method; details: read-out: IZ; in short: as §4
Candida albicans [23] = experiment: Antimicrobial activity against Candida albicans at 100 ug/ml by paper disc method; details: read-out: IZ; in short: as §4
Aspergillus niger [24] = experiment: Antimicrobial activity against Aspergillus niger at 25 ug/ml by paper disc method; details: read-out: IZ; in short: as §4
Aspergillus niger [25] = experiment: Antimicrobial activity against Aspergillus niger at 50 ug/ml by paper disc method; details: read-out: IZ; in short: as §4
Aspergillus niger [26] = experiment: Antimicrobial activity against Aspergillus niger at 100 ug/ml by paper disc method; details: read-out: IZ; in short: as §4
Staphylococcus aureus [27] = experiment: Antimicrobial activity against Staphylococcus aureus at 25 ug/ml by agar plate diffusion technique; details: read-out: IZ; in short: as §3
Staphylococcus aureus [28] = experiment: Antimicrobial activity against Staphylococcus aureus at 50 ug/ml by agar plate diffusion technique; details: read-out: IZ; in short: as §3
Staphylococcus aureus [29] = experiment: Antimicrobial activity against Staphylococcus aureus at 100 ug/ml by agar plate diffusion technique; details: read-out: IZ; in short: as §3

| SMILES | IC50 [1] | IC50 [2] | IC50 [3] | IC50 [4] | inhibition [5] | Time (Metaphire posthuma [6]) | Time (Metaphire posthuma [7]) | Time (Metaphire posthuma [8]) | Time (Metaphire posthuma [9]) | Time (Metaphire posthuma [10]) | Time (Metaphire posthuma [11]) | zone of inhibition at 25 µg/mL (Bacillus subtilis [18]) | zone of inhibition at 50 µg/mL (Bacillus subtilis [19]) | zone of inhibition at 100 µg/mL (Bacillus subtilis [20]) | zone of inhibition at 25 µg/mL (Candida albicans [21]) | zone of inhibition at 50 µg/mL (Candida albicans [22]) | zone of inhibition at 100 µg/mL (Candida albicans [23]) | zone of inhibition at 25 µg/mL (Aspergillus niger [24]) | zone of inhibition at 50 µg/mL (Aspergillus niger [25]) | zone of inhibition at 100 µg/mL (Aspergillus niger [26]) | other results |
| --- | --- | --- | --- | --- | --- | --- | --- | --- | --- | --- | --- | --- | --- | --- | --- | --- | --- | --- | --- | --- | --- |
| CN(C)c1ccc(-c2nc(NN)n(C)c(=O)c2C#N)cc1 | 69 µg/mL (≈ 243 µM) | 66 µg/mL (≈ 232 µM) | 63 µg/mL (≈ 222 µM) | 81 µg/mL (≈ 285 µM) | 12.6% | 28.25 min | 26.35 min | 25.64 min | 54.22 min | 46.44 min | 43.34 min | 8.1 mm | 10.5 mm | 14.5 mm | 9.14 mm | 9 mm | 15.3 mm | 7.14 mm | 9.48 mm | 15.8 mm | zone of inhibition at 25 µg/mL (Escherichia coli [12]): 5.74 mm; zone of inhibition at 50 µg/mL (Escherichia coli [13]): 7.82 mm; zone of inhibition at 100 µg/mL (Escherichia coli [14]): 8.28 mm; zone of inhibition at 25 µg/mL (Pseudomonas aeruginosa [15]): 5.78 mm; zone of inhibition at 50 µg/mL (Pseudomonas aeruginosa [16]): 6.27 mm; zone of inhibition at 100 µg/mL (Pseudomonas aeruginosa [17]): 8.83 mm |
| Cn1c(NN)nc(-c2ccco2)c(C#N)c1=O | 65 µg/mL (≈ 281 µM) | 58 µg/mL (≈ 251 µM) | 78 µg/mL (≈ 337 µM) | 64 µg/mL (≈ 277 µM) | 36.6% | 43.73 min | 40.73 min | 37.52 min | 61.58 min | 57.48 min | 50.98 min | 10.8 mm | 13.3 mm | 14.2 mm | 8.26 mm | 10.2 mm | 16 mm | 9.82 mm | 10.1 mm | 17.6 mm | zone of inhibition at 25 µg/mL (Staphylococcus aureus [27]): 8.02 mm; zone of inhibition at 50 µg/mL (Staphylococcus aureus [28]): 10.5 mm; zone of inhibition at 100 µg/mL (Staphylococcus aureus [29]): 12.2 mm |
| Cn1c(NN)nc(-c2cccc(O)c2O)c(C#N)c1=O | 44 µg/mL (≈ 161 µM) | 29 µg/mL (≈ 106 µM) | 31 µg/mL (≈ 113 µM) | 34 µg/mL (≈ 124 µM) | 28.8% | 52.22 min | 48.56 min | 45.65 min | 66.22 min | 63.98 min | 60.27 min | 11.5 mm | 14.5 mm | 22.1 mm | 9.35 mm | 13.8 mm | 18.7 mm | 7.06 mm | 8.44 mm | 15 mm | zone of inhibition at 25 µg/mL (Escherichia coli [12]): 8.72 mm; zone of inhibition at 50 µg/mL (Escherichia coli [13]): 8.16 mm; zone of inhibition at 100 µg/mL (Escherichia coli [14]): 10.2 mm; zone of inhibition at 25 µg/mL (Pseudomonas aeruginosa [15]): 8.1 mm; zone of inhibition at 50 µg/mL (Pseudomonas aeruginosa [16]): 10.1 mm; zone of inhibition at 100 µg/mL (Pseudomonas aeruginosa [17]): 12.9 mm |
| COc1ccc(-c2nc(NN)n(C)c(=O)c2C#N)cc1 | 56 µg/mL (≈ 206 µM) | 32 µg/mL (≈ 118 µM) | 39 µg/mL (≈ 144 µM) | 41 µg/mL (≈ 151 µM) | 20.6% | 47.23 min | 45.23 min | 42.6 min | 62.32 min | 60.22 min | 57.45 min | 9.26 mm | 10.3 mm | 13.6 mm | 8.14 mm | 10.7 mm | 15.8 mm | 8.32 mm | 10 mm | 17 mm | zone of inhibition at 25 µg/mL (Escherichia coli [12]): 6.28 mm; zone of inhibition at 50 µg/mL (Escherichia coli [13]): 7.71 mm; zone of inhibition at 100 µg/mL (Escherichia coli [14]): 7.49 mm; zone of inhibition at 25 µg/mL (Pseudomonas aeruginosa [15]): 5 mm; zone of inhibition at 50 µg/mL (Pseudomonas aeruginosa [16]): 6.96 mm; zone of inhibition at 100 µg/mL (Pseudomonas aeruginosa [17]): 7.21 mm |
| O=C(O)Cc1ccccc1Nc1c(Cl)cccc1Cl | – | – | – | – | 83.3% | – | – | – | – | – | – | – | – | – | – | – | – | – | – | – | – |
